Hits are enriched below; roughly 2.5% of the tested compounds scored in any of these assays.
PG9 Ab binder: binds the HIV-1 gp120 antibody PG9 | inhibition, % at 6.7 µM | 360,000 compounds, 0.43% hits | AID 624416 | TR-FRET gp120-PG9 antibody binding; in the data active = inhibition above about 8.5%
NTR1 ag: agonists of human neurotensin receptor NTR1; NTR1-U2OS beta-arrestin-GFP spot imaging, agonist mode; 330,000 compounds, 0.17% hits; activation, % at 20 µM;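 active = activation at or above 40% of the spot to cytoplasm intensity ratio, with at least 20 cells analyzed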;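 also: 0% = DMSO without peptide and 100% = 100 nM NTR1 peptide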
MC4R ag barr: activates human MC4R beta-arrestin recruitment; U2OS MC4R beta-arrestin complementation, luminescence; percent of melanotan II response, DMSO zero; P32245; AID 540308; activation, % at 8.9 µM; 360,000 compounds, 0.98% hits;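 active = activation above a per-plate cutoff, the mean activation of sample wells on that plate plus 3 SD, cut at about 8% in these data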
Target sequence (P32245 whole entry, looked up): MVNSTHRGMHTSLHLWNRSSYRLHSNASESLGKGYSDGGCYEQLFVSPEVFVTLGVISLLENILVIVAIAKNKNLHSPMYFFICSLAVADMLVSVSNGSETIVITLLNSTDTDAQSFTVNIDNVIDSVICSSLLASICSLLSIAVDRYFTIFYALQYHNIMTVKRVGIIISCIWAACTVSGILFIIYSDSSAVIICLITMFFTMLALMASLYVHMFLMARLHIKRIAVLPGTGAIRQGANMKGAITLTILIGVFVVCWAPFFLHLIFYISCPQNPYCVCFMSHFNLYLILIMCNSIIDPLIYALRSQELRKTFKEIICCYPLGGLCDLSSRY
NR1D1 modulator: modulators of human Rev-erb alpha DNA binding; 370,000 compounds, 0.79% hits; activity, % at 10 µM; Rev-erbα–FITC-DNA binding, fluorescence polarization, 90 min; P20393;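 active = activity above about 14%, limit read from the data; passing the limit was not always enough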;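 also: 0% = DMSO wells with 35 nM protein and 100% = DMSO wells with 750 nM protein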
MC4R antag cAMP: human MC4R antagonism in cAMP assay | P32245 | MC4R-expressing cells, MTII-stimulated cAMP, LANCE TR-FRET | inhibition, % at 6.5 µM | 360,000 compounds, 0.48% hits | AID 540295;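 active = inhibition above its plate's cutoff, the mean of tested wells on that plate plus 3 SD, cut at about 29% in these data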;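 also: 0% = Melanotan II alone and 100% = Melanotan II plus saturating MCL0020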
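material = U2OS cells stably expressing human melanocortin 4 receptor (MC4R) | also added = Melanotan II challenge | dosing = single nominal compound dose of 6.5 µM | detection = TR-FRET with Eu-cAMP and labeled anti-cAMP, 671 nm | replication = singlicate | timing = compound 30 min, challenge 1 h, detection 1 h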
cAMP nonselect: counter-screen for MC4R antagonists: nonselective cAMP signaling inhibitors. shares compounds with MC4R antag cAMP. parental U2OS, forskolin cAMP, LANCE TR-FRET. inhibition, % at 6.5 µM. 1,600 compounds, 26% hits. AID 602193;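 active = mean inhibition over triplicates above the low-control well mean plus 3 SD, set per campaign, cut at about 13% in these data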;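 also: signal is single emission at 671 nm which falls as cellular cAMP rises; 0% = forskolin-stimulated wells and 100% = buffer without forskolin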
MC4R cAMP antag: human MC4R cAMP antagonism confirmation; shares compounds with MC4R antag cAMP; MC4R-expressing cells, MTII-stimulated cAMP, TR-FRET; inhibition, % at 6.5 µM; 1,600 compounds, 27% hits; in the data active = inhibition above about 29%;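 also: 0% = agonist stimulated wells alone and 100% = agonist stimulated wells plus saturating reference antagonist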
Starred values were filed as active, the others as inactive; . = no result shown.

SMILES	PG9 Ab binder	NTR1 ag	MC4R ag barr	NR1D1 modulator	MC4R antag cAMP	cAMP nonselect	MC4R cAMP antag
C=CCN(CC=C)C[C@@H]1CSCCS(=O)(=O)N1	0	.	.	3	.	.	.
O=S(=O)(c1ccc(Br)c2nsnc12)N1CCOCC1	-5	3	-2	-6	30*	11	25
CCn1c(Cc2cccs2)nnc1SCC(=O)Nc1ccc2c(c1)OCCO2	.	.	.	-2	.	.	.
CC1=Nc2ccc(C)cc2/C1=C/c1c(N)n2c(S(=O)(=O)C(C)C)nsc2nc1=O	-2	.	0	-8	33*	3	6
CCOc1cccc(/C=N\NC(=O)c2cnccn2)c1O	.	.	.	-7	.	.	.
Cc1ccccc1N1CCN(C2CCCN(C(=O)CN3CCCC3=O)C2)CC1 (stereo unspecified)	-2	0	0	2	31*	-2	-4
O=C(NC(=S)Nc1cc(S(=O)(=O)N2CCOCC2)ccc1N1CCOCC1)c1ccco1	-3	0	-4	6	37*	1	-7
COc1ccc(N2CCN(CCCNC(=O)Cn3c(=O)c4cccn4c4cccnc43)CC2)c(OC)c1	.	.	.	-2	.	.	.
COC(=O)Cn1c(CN2CCN(c3ccc(F)cc3)CC2)nc2c1c(=O)n(C)c(=O)n2C	.	2	1	.	29*	4	11
CC(NC(=O)COC(=O)CNS(=O)(=O)/C=C/c1ccccc1)c1ccccc1 (stereo unspecified)	-1	-2	2	-1	30*	12	23
O=C(OCc1c(F)cccc1Cl)c1cnc(Cl)c(Cl)c1	-2	1	-1	2	34*	17*	43*
COC(=O)C1CN(Cc2cn(CCC3OCCO3)nn2)CCS(=O)(=O)N1Cc1ccc(OC)cc1 (stereo unspecified)	.	.	.	0	.	.	.
CCc1nc2ccc(C(=O)NCc3ccc4c(c3)OCO4)cn2c1N(CC)CCN(C)C	-3	.	-1	0	21	.	.
CCN(CC)C(=O)c1cccc(NC(=O)CCc2nc3sc4c(c3c(=O)[nH]2)CCCC4)c1	0	3	-3	-6	4	.	.
COC(=O)CNC(=O)COC(=O)/C=C/c1ccc2ccccc2n1	-1	2	-1	6	9	.	.
CS(=O)(=O)NCCNc1ccc(Cl)cc1[N+](=O)[O-]	-2	-2	-1	8	5	.	.
COc1ccc2c3c([nH]c2c1)[C@]1(CCNC=O)Nc2ccccc2C1=NCC3	.	.	.	-7	.	.	.
C/C(=N\NC(=O)c1ccc(Cl)c(Cl)c1)c1ccccn1	0	8	-3	3	29*	20*	27
COC(=O)C=C1CCC2C3CCC4=CC(=O)C(Br)CC4(C)C3C(=O)CC12C (stereo unspecified)	0	.	-1	0	31*	2	22
CC(C)C[C@H]1COc2cc(Br)ccc2S(=O)(=O)N1Cc1cn(Cc2ccc(F)cc2)nn1	.	.	.	4	.	.	.
CCCN(CCC)S(=O)(=O)c1cc2c3c(c1)CCN3C(=O)CC2	-2	1	0	-4	-1	.	.
CCOC(=O)c1c(NC(=O)COc2cccc3c2CCN(C)C3=O)sc2c1CCC2	-2	11	8.7*	-1	30*	9	51*
CCOC(=O)C1CCCN(S(=O)(=O)c2cnc(Cl)c(Br)c2)C1 (stereo unspecified)	1	7	-2	1	52*	15*	38*
Cc1ccc2c(c1)N(Cc1cccc(Cl)c1)C(=O)c1cccnc1O2	0	2	2	3	39*	-2	-2
CCCCN(C)C(=O)c1nc2ccccn2c1CN1CCN(C/C=C/c2ccccc2)CC1	-2	-2	-1	-2	35*	-3	4
SMILES	PG9 Ab binder	NTR1 ag	MC4R ag barr	NR1D1 modulator	MC4R antag cAMP	cAMP nonselect	MC4R cAMP antag
CS(=O)(=O)Cc1cccc(C(=O)NC2CCSc3ccccc32)c1 (stereo unspecified)	-2	3	1	0	32*	5	-2
C#CCOCCOCCOCCNc1nc(N2CCN(C(=O)CCCCCCCCCCNC(=O)[C@H](CCCCN)n3cc(C[C@@H](C)CC)nn3)CC2)nc(N2CCN(C(=O)CCCCCCCCCCNC(=O)[C@H](CCCCN)n3cc(C[C@@H](C)CC)nn3)CC2)n1	.	.	0	.	75*	34*	84*
CSCCC(NC(=O)C(Cc1c[nH]c2ccccc12)NC(=O)CCNC(=O)OC(C)(C)C)C(=O)NC(CC(=O)O)C(=O)NC(Cc1ccccc1)C(N)=O (stereo unspecified)	.	.	.	-6	.	.	.
O=C(CCl)c1ccc2c(c1)CCN2C(=O)C1CCCCC1	1	27	-3	-5	30*	4	23
CCOc1ccccc1NC(=O)Cn1cnc2c(nnn2-c2cccc(OC)c2)c1=O	1	6	-1	12	0	.	.
O=C(c1ccc([N+](=O)[O-])cc1)N(Cc1ccc(Br)cc1)N1C(=O)CCCC1=O	-4	29	9.1*	-5	44*	17*	12
C=C1C(=O)C23CCC4C(C)(C(=O)OC)CCCC4(C)C2CCC1(O)C3 (stereo unspecified)	4	.	0	7	40*	22*	38*
Nc1cccc(S(=O)(=O)N2CCCN(S(=O)(=O)c3ccc4c(c3)OCCO4)CC2)c1	.	.	.	11	.	.	.
COc1ccc(NC(=O)N2CCN(c3nc4ccccc4n3C(C)C)CC2)cc1	-1	1	3	2	30*	1	2
Cc1cc(N2C(=O)C(O)=C(C(=O)c3cc4ccccc4o3)C2c2ccc(OC(C)C)cc2)no1 (stereo unspecified)	7	0	-3	0	2	.	.
CCc1nc(SCC(=O)Nc2nc3c(s2)CCCC3)c2ccccc2n1	0	9	2	0	33*	17*	47*
CCCCN(Cc1ccco1)C(=O)C1CCCN(c2ncnc3c2nc2n3CCCCC2)C1 (stereo unspecified)	0	6	1	-4	32*	-2	9
CSc1ccc(OC2CCCCC2NS(=O)(=O)c2ccc(Cl)cc2)cc1 (stereo unspecified)	1	4	2	-1	31*	0	16
C[n+]1ccc(/C=C/c2ccc(Br)cc2)cc1	-1	0	-1	1	0	.	.
COc1ccc(C(=O)/C=C/C(=O)N(CC(=O)NC2CCCCC2)Cc2cccs2)c(O)c1	3	26	-6	2	32*	10	23
CN(c1cccc(NC(=O)c2ccc(N(C)S(=O)(=O)c3ccccc3)cc2)c1)S(C)(=O)=O	0	2	0	4	42*	6	0
CCCCC(=O)N(Cc1ccccc1)c1ccccc1C(=O)Nc1cc(OC)ccc1OC	.	.	.	-2	.	.	.
COc1ccc(/C=N/NC(=O)C2COc3ccccc3O2)cc1OC (stereo unspecified)	1	2	2	-5	29*	-2	-12
